In ChEMBL document CHEMBL1817610, “Synthesis and SAR requirements of adamantane-colchicine conjugates with both microtubule depolymerizing and tubulin clustering activities” (Bioorg Med Chem, 2011):
pEC50: −log10 of the molar value. The source made the active and inactive calls. The rule behind the calls is not given here.

What was measured:
A549 [1] = test: Cytotoxicity against human A549 cells after 24 hrs by MTT assay; type: functional, cell-based; conditions: A549, 24 h
Method in brief: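 A549 cells kept in DMEM with 10% FBS and 1% penicillin/streptomycin at 37 °C, 5% CO2, then seeded at 3 × 10³ per well. Exposure 24 h to test agents at 1–12000 nM (DMSO stocks; 0.4% DMSO negative control), 8 wells per concentration. Surviving cells counted by colorimetric MTT (5 mg/mL in PBS). EC50 averaged over three to six experiments.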

A549 [2] = test: Effect on microtubule network in human A549 cells assessed as microtubule depolymerization at 1 uM after 8 hrs by immunofluorescence microscopic analysis; type: functional, cell-based
Method in brief: (§1)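 A549 cells grown on 11 mm glass coverslips at 2 × 10⁴ cells each. Exposure to compounds at 1 and 5 µM for 8 h at 37 °C, 5% CO2, with 0.5% DMSO as negative control. Cells fixed in 4% paraformaldehyde and stained with mouse monoclonal anti-α-tubulin, then Alexa Fluor488 goat anti-mouse IgG (1:200). Fluorescence microscopy, effect scored semi-quantitatively by '+' grades.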

A549 [3] = test: Effect on microtubule network in human A549 cells assessed as microtubule depolymerization and tubulin clustering at 1 uM after 8 hrs by immunofluorescence microscopic analysis; type: functional, cell-based; method in brief: as §1
Bos taurus = species on record: Bos taurus; test: Inhibition of bovine brain tubulin polymerization after 1 hr
Method in brief: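 Purified bovine brain tubulin polymerized with 10% DMSO present and test agent at 10 µM. Incubation 1 h, then preparations examined by Allen video-enhanced microscopy.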

A549 [4] = test: Effect on microtubule network in human A549 cells assessed as microtubule depolymerization and tubulin clustering at 5 uM after 8 hrs by immunofluorescence microscopic analysis; type: functional, cell-based; method in brief: as §1
A549 (Homo sapiens) = test: Effect on microtubule network in human A549 cells assessed as tubulin clustering formation after 8 hrs by immunofluorescence microscopic analysis
A549 [5] = test: Effect on microtubule network in human A549 cells assessed as microtubule binding at 1 uM after 8 hrs by immunofluorescence microscopic analysis; type: functional, cell-based

SMILES | pEC50 (A549 [1]) | Activity (A549 [3]) | further results
COc1cc2c(c(OC)c1OC)-c1ccc(OC)c(=O)cc1[C@@H](NC(C)=O)CC2 [COLCHICINE] | 7.57 | – | Activity (A549 [2]): Active
COC(=O)CCCCCC(=O)N[C@H]1CCc2cc(OC)c(OC)c(OC)c2-c2ccc(OC)c(=O)cc21 | 7.49 | – | Activity (A549 [2]): Active
COc1cc2c(c(OC)c1OC)-c1ccc(OC)c(=O)cc1[C@@H](NC(=O)CCCCCC(=O)OC13CC4CC(CC(C4)C1)C3)CC2 | 7.96 | Active | –
COc1cc2c(c(OC)c1OC)-c1ccc(OC)c(=O)cc1[C@@H](NC(=O)CCCCCCC(=O)OC1C3CC4CC1CC(OC(=O)[C@H](O)[C@@H](NC(=O)OC(C)(C)C)c1ccccc1)(C4)C3)CC2 (mixture of isomers) | 8.70 | Active | –
COc1cc2c(c(OC)c1OC)-c1ccc(OC)c(=O)cc1[C@@H](NC(=O)CCCCCC(=O)Oc1ccccc1)CC2 | 5.24 | – | Activity (A549 [2]): Active
COc1cc2c(c(OC)c1OC)-c1ccc(OC)c(=O)cc1[C@@H](NC(=O)CCCCCCCC(=O)OC13CC4CC(CC(C4)C1)C3)CC2 | 7.54 | – | –
COc1cc2c(c(OC)c1OC)-c1ccc(OC)c(=O)cc1[C@@H](NC(=O)CCCCCC(=O)OC1C3CC4CC1CC(OC(=O)[C@H](O)[C@@H](NC(=O)OC(C)(C)C)c1ccccc1)(C4)C3)CC2 (mixture of isomers) | 7.14 | Active | inhibition (Bos taurus): Active; Activity (A549 [4]): Active
COc1cc2c(c(OC)c1OC)-c1ccc(OC)c(=O)cc1[C@@H](NC(=O)CCCCC(=O)OC1C3CC4CC(C3)CC1C4)CC2 (stereo not given in full) | 6.08 | Active | –
COc1cc2c(c(OC)c1OC)-c1ccc(OC)c(=O)cc1[C@@H](NC(=O)CCCCCCC(=O)OC1C3CC4CC(C3)CC1C4)CC2 (stereo not given in full) | 8.30 | Active | –
COc1cc2c(c(OC)c1OC)-c1ccc(OC)c(=O)cc1[C@@H](NC(=O)CCCCCC(=O)OC(C)C)CC2 | 7.52 | Active | –
COc1cc2c(c(OC)c1OC)-c1ccc(OC)c(=O)cc1[C@@H](NC(=O)CCCCCCCCCCCOC(=O)[C@H](O)[C@@H](NC(=O)OC(C)(C)C)c1ccccc1)CC2 | 7.39 | Active | –
COc1cc2c(c(OC)c1OC)-c1ccc(OC)c(=O)cc1[C@@H](NC(=O)CCCC(=O)OC1C3CC4CC(C3)CC1C4)CC2 (stereo not given in full) | 6.70 | – | Activity (A549 [2]): Active
COc1cc2c(c(OC)c1OC)-c1ccc(OC)c(=O)cc1[C@@H](NC(=O)CCCCCCCC(=O)OC1C3CC4CC(C3)CC1C4)CC2 (stereo not given in full) | 5.42 | Active | –
COc1cc2c(c(OC)c1OC)-c1ccc(OC)c(=O)cc1[C@@H](NC(=O)CCCC(=O)OC1C3CC4CC1CC(OC(=O)[C@H](O)[C@@H](NC(=O)OC(C)(C)C)c1ccccc1)(C4)C3)CC2 (mixture of isomers) | 6.66 | – | –
COc1cc2c(c(OC)c1OC)-c1ccc(OC)c(=O)cc1[C@@H](NC(=O)CCCCCC(=O)OC1C3CC4CC(C3)CC1C4)CC2 (stereo not given in full) | 8.22 | Active | Activity (A549 (Homo sapiens)): Active
COc1cc2c(c(OC)c1OC)-c1ccc(OC)c(=O)cc1[C@@H](NC(=O)CCCCCC(=O)OC1CCCCC1)CC2 | 8.32 | Active | –
CC(=O)O[C@H]1C(=O)[C@@]2(C)[C@H]([C@H](OC(=O)c3ccccc3)[C@]3(O)C[C@H](OC(=O)[C@H](O)[C@@H](NC(=O)c4ccccc4)c4ccccc4)C(C)=C1C3(C)C)[C@]1(OC(C)=O)CO[C@@H]1C[C@@H]2O [PACLITAXEL] | 8.34 | – | Activity (A549 [5]): Active
